Tests used:
[1] = molecular target: Excitatory amino acid transporter 1 (Homo sapiens, UniProt P43003); experiment: Inhibition of [3H]-D-aspartate uptake at human EAAT1 expressed in HEK293 cells after 6 mins by scintillation counting
Procedure, shortened: (§1)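 Each transporter subtype stably expressed in its own HEK293 cell line. Inhibitor potency measured as block of [³H]-D-aspartate uptake into these cells and reported as IC₅₀ values.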

[2] = molecular target: T1, Excitatory amino acid transporter 3 (Homo sapiens, UniProt P43005); experiment: Inhibition of [3H]-D-aspartate uptake at human EAAT3 expressed in HEK293 cells after 6 mins by scintillation counting; procedure, shortened: as §1
T1 sequence (P43005 whole entry): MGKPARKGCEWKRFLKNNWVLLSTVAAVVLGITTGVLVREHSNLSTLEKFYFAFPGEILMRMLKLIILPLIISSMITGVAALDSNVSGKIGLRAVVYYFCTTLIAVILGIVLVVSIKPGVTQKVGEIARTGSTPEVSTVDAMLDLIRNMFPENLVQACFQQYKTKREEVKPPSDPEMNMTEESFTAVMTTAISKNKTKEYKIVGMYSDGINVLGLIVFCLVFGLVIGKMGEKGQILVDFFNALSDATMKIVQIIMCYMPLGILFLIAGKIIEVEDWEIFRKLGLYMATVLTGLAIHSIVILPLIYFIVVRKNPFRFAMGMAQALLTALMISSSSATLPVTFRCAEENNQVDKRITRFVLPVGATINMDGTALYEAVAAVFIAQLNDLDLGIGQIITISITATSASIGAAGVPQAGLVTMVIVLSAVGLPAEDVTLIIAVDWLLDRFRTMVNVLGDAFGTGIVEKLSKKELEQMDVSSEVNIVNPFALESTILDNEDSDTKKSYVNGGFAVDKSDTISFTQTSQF

[3] = molecular target: Excitatory amino acid transporter 2 (Homo sapiens, UniProt P43004); experiment: Inhibition of [3H]-D-aspartate uptake at human EAAT2 expressed in HEK293 cells after 6 mins by scintillation counting; procedure, shortened: as §1
Excitatory amino acid transporter 2, sequence (P43004 whole entry): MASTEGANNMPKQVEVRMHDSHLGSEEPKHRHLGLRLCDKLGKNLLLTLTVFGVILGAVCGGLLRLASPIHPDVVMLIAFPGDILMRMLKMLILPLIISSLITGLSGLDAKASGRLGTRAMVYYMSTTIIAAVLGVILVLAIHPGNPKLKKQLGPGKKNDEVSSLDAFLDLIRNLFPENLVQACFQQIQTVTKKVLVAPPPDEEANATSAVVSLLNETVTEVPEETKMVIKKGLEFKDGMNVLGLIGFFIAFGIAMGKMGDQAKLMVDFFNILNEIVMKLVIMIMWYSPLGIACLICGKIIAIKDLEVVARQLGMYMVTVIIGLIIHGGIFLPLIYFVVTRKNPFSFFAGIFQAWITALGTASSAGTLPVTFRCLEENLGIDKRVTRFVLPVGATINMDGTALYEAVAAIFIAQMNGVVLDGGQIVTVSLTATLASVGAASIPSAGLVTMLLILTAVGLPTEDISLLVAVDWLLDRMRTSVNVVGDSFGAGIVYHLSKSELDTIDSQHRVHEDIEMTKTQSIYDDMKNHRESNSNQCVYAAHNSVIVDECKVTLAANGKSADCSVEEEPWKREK

Excitatory amino acid transporter 1, sequence (P43003 whole entry): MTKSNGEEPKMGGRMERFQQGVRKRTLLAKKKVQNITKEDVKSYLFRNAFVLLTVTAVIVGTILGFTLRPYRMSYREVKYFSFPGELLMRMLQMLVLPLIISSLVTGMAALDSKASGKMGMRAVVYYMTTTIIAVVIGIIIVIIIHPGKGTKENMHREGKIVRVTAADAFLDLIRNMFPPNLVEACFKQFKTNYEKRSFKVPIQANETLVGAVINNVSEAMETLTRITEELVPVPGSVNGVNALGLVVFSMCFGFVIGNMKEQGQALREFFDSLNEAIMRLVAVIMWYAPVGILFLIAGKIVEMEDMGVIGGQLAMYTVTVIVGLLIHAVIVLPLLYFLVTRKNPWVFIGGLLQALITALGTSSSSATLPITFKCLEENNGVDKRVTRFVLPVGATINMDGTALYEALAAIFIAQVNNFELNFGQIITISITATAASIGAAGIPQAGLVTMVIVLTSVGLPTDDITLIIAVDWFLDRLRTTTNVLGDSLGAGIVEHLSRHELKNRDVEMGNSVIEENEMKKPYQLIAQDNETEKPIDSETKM

Question: Which results are given for COc1ccc2c(C3C4=C(CC(c5ccccc5)CC4=O)OC(=N)C3C#N)cc(=O)oc2c1 (configuration not stated)?
Answer: IC50 [1]: > 316 µM; IC50 [2]: > 300 µM; IC50 [3]: > 300 µM

Question: How did the IC50 [1] turn out when CCN(CC)c1ccc2c(C3C4=C(CC(c5cccc6ccccc56)CC4=O)OC(=N)C3C#N)cc(=O)oc2c1 (configuration not stated) was run?
Answer: > 316 µM

Question: What about the IC50 [2] of the same compound?
Answer: > 300 µM

Question: What about the IC50 [3] of the same compound?
Answer: > 300 µM

Question: For COc1ccc2c(C)c(-c3ccc(C4C5=C(CC(c6ccccc6)CC5=O)OC(=N)C4C#N)cc3)c(=O)oc2c1 (configuration not stated), which IC50 [1] is on record?
Answer: > 316 µM

Question: What about the IC50 [2] of the same compound?
Answer: > 300 µM

Question: And the IC50 [3]?
Answer: > 300 µM

Question: What does the source list for CCN(CC)c1ccc2c(C)c(-c3ccc(C4C5=C(CC(c6ccccc6)CC5=O)OC(=N)C4C#N)cc3)c(=O)oc2c1 (configuration not stated)?
Answer: IC50 [1]: > 316 µM; IC50 [2]: > 300 µM; IC50 [3]: > 300 µM
